STK33 inh: inhibitors of purified STK33 kinase, primary screen, biochemical, ADP-Glo luminescence, homogeneous, cell-free; Serine/threonine-protein kinase 33 (Homo sapiens), Q9BYT3; MBP phosphorylation; inhibition, % at 10 µM; 0.073% of 320,000 active; AID 2661, 2010;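 active = inhibition at or above 25%, using the most active replicate where run in duplicate; inactive = inhibition below 25%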
INS-1E GSIS act: GLuc luminescence reporter in INS-1E cells, primary screen for activators of glucose-dependent secretion of insulin. INS-1E GLuc reporter insulin secretion, 2-3 h. activation, % at 16.6 µM. 0.61% of 370,000 active. AID 743287, 2014;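 active = lowest replicate activation of at least 40%, so every replicate reaches that level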
GSK3beta inhib: human GSK3beta kinase inhibitors, primary screen, biochemical, cell-free homogeneous, HTS; Glycogen synthase kinase-3 beta (Homo sapiens), P49841; GST-GSK3beta kinase, ADP-Glo luminescence, 60 min; active compounds read low; activity score (negative = inhibition), % at 10 µM; 0.038% of 300,000 active;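 active = more than half of replicate wells score below -50%, meaning over 50% inhibition versus plate controls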
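Assay system: GST-tagged human GSK3beta kinase, cell-free; Input: 1.6 ng GSK3beta; Medium: Tris/MgCl2 kinase buffer; Timing: 60 min enzyme reaction, room temperature; Signal: ADP-Glo luminescence quantifying ADP generated by kinase; Evaluation: score relative to plate controls; Benchmarks: DMSO neutral wells and GW8510 at 20 µM as positive.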
GSK3A inh: blockers of GSK3A enzyme activity – biochemical, luminescence, cell-free homogeneous, HTS, primary screen | GSK-3 alpha kinase, ADP-Glo luminescence, 60 min | inhibition, % at 10 µM | 0.1% of 320,000 active;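 active = more than half of replicates show inhibition above 20%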;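 note: GST-tagged GSK-3 alpha with peptide substrate and 25 µM ATP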
CDK5 p35 inh: inhibitors of human CDK5/p35 kinase, primary screen, biochemical, single concentration; inhibition, % at 10 µM; 0.01% of 330,000 active; Recombinant CDK5/p35, ADP-Glo luminescence, 60 min; AID 488839, 2010; Cyclin-dependent kinase 5 (Homo sapiens) + Cyclin-dependent kinase 5 activator 1 (Homo …;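 active = highest replicate inhibition of at least 50% and at least 75% of replicates reaching 50%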
Target sequence (Q00535 whole entry, looked up): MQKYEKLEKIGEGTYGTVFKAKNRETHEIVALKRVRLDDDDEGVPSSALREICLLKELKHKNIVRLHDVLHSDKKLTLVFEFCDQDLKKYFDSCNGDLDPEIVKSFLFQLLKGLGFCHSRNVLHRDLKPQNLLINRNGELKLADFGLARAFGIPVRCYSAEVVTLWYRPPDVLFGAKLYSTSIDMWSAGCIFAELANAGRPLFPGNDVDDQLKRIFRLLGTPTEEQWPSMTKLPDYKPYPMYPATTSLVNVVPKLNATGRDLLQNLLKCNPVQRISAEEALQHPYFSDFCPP
Target sequence (Q15078 whole entry, looked up): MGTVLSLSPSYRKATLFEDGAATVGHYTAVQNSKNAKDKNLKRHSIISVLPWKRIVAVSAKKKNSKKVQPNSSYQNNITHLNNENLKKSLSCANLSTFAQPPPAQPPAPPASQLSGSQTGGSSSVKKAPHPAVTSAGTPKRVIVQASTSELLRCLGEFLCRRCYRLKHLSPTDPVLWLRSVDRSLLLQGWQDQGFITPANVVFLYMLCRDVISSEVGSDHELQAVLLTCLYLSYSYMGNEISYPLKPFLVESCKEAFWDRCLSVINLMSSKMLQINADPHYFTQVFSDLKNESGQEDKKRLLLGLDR
Env fusion inh: inhibitors of HIV-1 Env-driven cell-cell fusion, primary screen, HeLa-JRFL effector, CEM21 target cells, luciferase; inhibition, % at 12.3 µM; 1.1% of 360,000 active;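 active = mean replicate inhibition score of at least 50 and every replicate individually at or above 50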
Hits are given with their value; n = inactive; u = inconclusive; x = not tested or not shown; [ ] = dose if it differs, or a comment. Hits are enriched below; roughly 1.4% of the tested compounds scored in any of these assays.

SMILES	STK33 inh	INS-1E GSIS act	GSK3beta inhib	GSK3A inh	CDK5 p35 inh	Env fusion inh
CC(=O)c1cc(C#N)c(SCCC(C)C)nc1C	n	n	n	n	n	x
COc1ccc(N(C(=O)CSCC(=O)Nc2cc(C)on2)C(C(=O)NC2CCCCC2)c2ccc(O)c(O)c2)cc1 (configuration not stated)	n	n	n	n	n	57
O=C(NNS(=O)(=O)c1ccc(F)cc1F)C1Cc2c(ccc3ccccc23)O1 (configuration not stated)	n	x	n	n	n	97
CCOC(=O)[C@]12CCCC=C1N(Cc1ccccc1)C(=O)[C@H](CC(=O)NCCCOC)C2	x	n	x	x	x	60
CCN(CC)CCCNc1nc(N)c([N+](=O)[O-])c(N2CCCCCC2)n1	n	n	n	54	n	n
Cc1ccc(S(=O)(=O)Nc2ccc3c(c2)CC(=O)N([C@@H](C)CO)C[C@@H](C)[C@@H](CN(C)S(=O)(=O)c2ccc(C)cc2)O3)cc1	x	n	x	x	x	n
CCc1ccc(S(=O)(=O)/N=C2\C=C(Nc3ccc(C(=O)O)cc3)C(=O)c3ccccc32)cc1	n	n	n	n	n	73
CCOC(=O)Cn1c(=O)n(Cc2ccccc2)c(=O)c2cccnc21	n	179	n	n	n	n
O=C(C[C@H]1CC[C@@H](NC(=O)C2CCC2)[C@H](CO)O1)NCCCN1CCOCC1	x	n	x	x	x	n
O=C(c1ccccc1F)N1CCN(Cc2cccc(Cl)c2)CC1	n	x	n	n	n	69.2
COC(=O)C1=C(C)N(Cc2ccc(C(F)(F)F)cc2)C(=NCc2ccccc2)NC1c1cccc(F)c1 (configuration not stated)	x	671.2	x	x	x	u
COC(=O)c1c(NC(=O)COc2ccc(Cl)cc2)sc2c1CC(C)(C)NC2(C)C	n	n	n	n	n	57
O=c1oc2cc(O)ccc2c2c1CCCC2	n	x	n	56	n	n
CCOC(=O)c1ccc(NC(=O)c2nc[nH]c2C(=O)NCCNC(=O)c2[nH]cnc2C(=O)Nc2ccc(C(=O)OCC)cc2)cc1	n	n	x	n	n	81.9
COc1ccc(S(=O)(=O)Nc2ccc3c(c2)C(=O)N([C@@H](C)CO)C[C@@H](C)[C@@H](CN(C)C(=O)NC(C)C)OCCCC[C@@H](C)O3)cc1	x	n	x	x	x	n
Cc1ccc2nc(N3CC(C)OC(C)C3)nc(-c3ccccc3)c2c1 (configuration not stated)	n	x	n	n	n	n
C[C@@H]1CN([C@H](C)CO)C(=O)c2cc(N(C)C)ccc2O[C@@H](C)CCCCO[C@H]1CN(C)Cc1ccccc1	x	n	x	x	x	n
CN1CCN(c2ccc(CNC(=O)C3(C)Cc4c(-c5ccccc5)ccnc4O3)cc2)CC1 (configuration not stated)	x	45	x	x	x	n
CCOc1ccc2oc(C(=O)N(C)CC(=O)Nc3ccc(OCC)c(OCC)c3)c(C)c2c1	n	n	n	n	n	n
COCCNC(=S)N(C)[C@H]1C[C@H]2c3[nH]c4cccc(-c5ccccc5)c4c3CCN2C(=O)[C@H]1[C@H](C)O	x	n	x	x	x	59
Cc1ccc(Nc2nc(N)c([N+](=O)[O-])c(N3CCOCC3)n2)cc1	n	56	n	n	n	n
CCOC(=O)c1cnc(SCC(=O)OCC(=O)NC2CCS(=O)(=O)C2)nc1N (configuration not stated)	n	42	n	n	n	n
CCN(CC(=O)Nc1cc(Cl)ccc1C)C(=O)C1CCN(c2ncnc3sc(C)c(C)c23)CC1	x	x	x	x	x	61
COc1ccc(C(=O)Nc2cccnc2Cl)cc1OC	n	47	n	n	n	n
CC(Oc1cc2oc(=O)c3c(c2cc1Cl)CCCC3)C(=O)NCc1cccnc1 (configuration not stated)	n	n	n	n	n	n
SMILES	STK33 inh	INS-1E GSIS act	GSK3beta inhib	GSK3A inh	CDK5 p35 inh	Env fusion inh
O=C(Cc1ccc(Cl)cc1)NCCS(=O)(=O)N1CCN(c2ccccc2F)CC1	n	n	n	n	n	n
O=C(C1CCC1)N1CC2(C1)[C@@H](c1ccccc1)[C@@H](CO)N2C(=O)c1ccccn1	x	n	x	x	x	x
CCCCOCC1CN(CCCC)S(=O)(=O)c2c(Oc3ccc(C)cc3)cccc2O1 (configuration not stated)	x	n	x	x	x	65
O=C(CC1c2ccccc2Oc2ccccc21)Nc1ccccc1F	n	n	n	n	n	x
CC=Cc1ccc2n(c1=O)C[C@@H]1[C@@H](CO)[C@H](C(=O)NCCC)[C@H]2N1S(=O)(=O)c1cn(C)cn1 (mixture of isomers)	x	n	x	x	x	x
CC(C)NC(=O)N(C)C[C@@H]1Oc2ccc(NC(=O)C3CC3)cc2CC(=O)N([C@@H](C)CO)C[C@@H]1C	x	n	x	x	x	59.1[16.7 µM]
CNC[C@@H]1Oc2ccc(NC(=O)C3CCCCC3)cc2CC(=O)N([C@H](C)CO)C[C@@H]1C	x	n	x	x	x	n
Cc1cc(C)nc(/N=C(\N)Nc2ccc(CC(=O)OC(C)C)cc2)n1	n	x	n	n	n	68
COc1ccc(NC(=O)CSc2nc3nc(C)cc(C)c3c(=O)[nH]2)cc1	n	n	n	n	n	n
COc1ccccc1S(=O)(=O)N[C@H]1C=C[C@H](CC(=O)NCc2cccc(F)c2)O[C@@H]1CO	x	n	x	x	x	n
C[C@H]1CC=CC[C@H](c2ccc(F)cc2)NC(=O)[C@H](C)N(C)C(=O)c2ccccc2O1 (mixture of isomers)	x	n	x	x	x	x
O=CNc1ccc2c(c1)Cc1cc([N+](=O)[O-])ccc1-2	x	n	x	x	n	75
C[C@@H]1CCCCO[C@H](CN(C)C(=O)NC2CCCCC2)[C@@H](C)CN([C@H](C)CO)C(=O)c2cc(NC(=O)Nc3ccccc3)ccc2O1	x	n	x	x	x	n
COc1ccc(NC(=O)N(C)C[C@@H]2Oc3ccc(NC(=O)Nc4cccc5ccccc45)cc3CC(=O)N([C@@H](C)CO)C[C@H]2C)cc1	x	n	x	x	x	n
Cc1cccc(COC[C@H](Cc2ccccc2)N2CCN(C(=O)c3cc(Cl)cc(Cl)c3)CCC2=O)c1	x	n	x	x	x	92
Cc1sc2ncnc(N3CCC(C(=O)Nc4cc(Cl)ccc4Cl)CC3)c2c1C	n	n	x	n	n	n
COc1ccccc1-c1nnc(SCC(=O)NCc2c(C)c(Cl)cc(C(C)C)c2O)o1	n	n	n	n	n	85.6
NC1=NC[C@@H](Cc2ccc(O)cc2)N1CCC12CC3CC(CC(C3)C1)C2	n	184	n	n	n	n
C[C@H]1CN([C@@H](C)CO)C(=O)c2cccc(NC(=O)C3CCCCC3)c2O[C@H]1CN(C)S(=O)(=O)c1ccccc1	x	n	x	x	x	x
C[C@@H]1CCCCO[C@H](CN(C)S(C)(=O)=O)[C@@H](C)CN([C@H](C)CO)C(=O)c2cc(NC(=O)Nc3ccccc3)ccc2O1	x	n	x	x	x	n
C[C@@H]1CN([C@H](C)CO)S(=O)(=O)c2ccc(-c3cccc(F)c3)cc2O[C@@H]1CN(C)S(=O)(=O)c1ccccc1	x	n	x	x	x	107[16.7 µM]
